According to ChEMBL document CHEMBL2406927, “Inhibitory effect of resveratrol dimerized derivatives on nitric oxide production in lipopolysaccharide-induced RAW 264.7 cells” (Bioorg Med Chem Lett, 2013):
Calls of active or inactive are those of the source. No cut-off for these calls is given here.

Tests used:
RAW264.7 [1] = assay: Antiinflammatory activity in mouse RAW264.7 cells assessed as inhibition of LPS-induced iNOS protein expression incubated for 2 hrs prior to LPS challenge measured after 24 hrs by Western blot analysis; format: functional, cell-based
In short: (§1)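 Western blot quantitation of iNOS protein, with β-actin as loading control. RAW 264.7 cells were given a 2 h compound pretreatment (5–20 μM), then 1 μg/mL LPS for 24 h. Data come from at least three independent experiments, each performed in duplicate.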

RAW264.7 [2] = assay: Antiinflammatory activity in mouse RAW264.7 cells assessed as LPS-induced NO production at 10 uM treated 2 hrs before LPS challenge measured after 24 hrs
JNK1/JNK2 (Mus musculus) = JNK1/JNK2 (Mus musculus) (UniProt Q91Y86+Q9WTU6); assay: Inhibition of LPS-induced JNK1/2 phosphorylation in mouse RAW264.7 cells after 45 mins by Western blot analysis; format: cell-based
Sequence of JNK1/JNK2 (Mus musculus) (Q91Y86 whole entry, looked up): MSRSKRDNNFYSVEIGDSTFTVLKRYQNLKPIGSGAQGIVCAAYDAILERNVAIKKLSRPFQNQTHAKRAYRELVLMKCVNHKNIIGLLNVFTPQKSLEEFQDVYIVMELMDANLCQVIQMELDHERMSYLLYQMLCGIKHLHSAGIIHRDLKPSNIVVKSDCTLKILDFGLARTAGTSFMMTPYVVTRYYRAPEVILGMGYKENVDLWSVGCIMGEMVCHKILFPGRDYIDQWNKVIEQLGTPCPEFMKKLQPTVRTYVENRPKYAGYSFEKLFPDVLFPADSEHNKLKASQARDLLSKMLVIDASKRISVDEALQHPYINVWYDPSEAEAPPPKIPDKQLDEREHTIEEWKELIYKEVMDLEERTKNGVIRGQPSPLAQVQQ
Sequence of JNK1/JNK2 (Mus musculus) (Q9WTU6 whole entry, looked up): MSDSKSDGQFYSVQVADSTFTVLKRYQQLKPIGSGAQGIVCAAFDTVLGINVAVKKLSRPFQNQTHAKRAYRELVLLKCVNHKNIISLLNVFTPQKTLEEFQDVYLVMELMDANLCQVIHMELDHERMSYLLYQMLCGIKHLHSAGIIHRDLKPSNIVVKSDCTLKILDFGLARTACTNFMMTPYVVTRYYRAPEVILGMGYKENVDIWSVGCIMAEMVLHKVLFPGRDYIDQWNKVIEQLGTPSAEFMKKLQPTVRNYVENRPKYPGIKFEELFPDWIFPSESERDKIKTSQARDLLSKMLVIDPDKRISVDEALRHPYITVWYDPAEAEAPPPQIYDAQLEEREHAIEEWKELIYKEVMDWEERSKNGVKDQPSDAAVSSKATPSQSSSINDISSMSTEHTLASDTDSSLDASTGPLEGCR
In short: (§2)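 Phosphorylation of p38, JNK1/2 and ERK1/2 was detected by Western blot 45 min after LPS stimulation of RAW 264.7 cells. Each phospho-band was quantified against its total kinase as loading control. Data come from at least three independent experiments, each run in duplicate.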

RAW264.7 [3] = assay: Antiinflammatory activity in mouse RAW264.7 cells assessed as inhibition of IL-1beta release at 20 uM after 24 hrs by ELISA; format: functional, cell-based
In short: (§3)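 RAW 264.7 cells were preincubated 2 h with compound (5–20 μM), then stimulated with LPS (1 μg/mL) for 24 h. IL-1β release was measured by ELISA and compared with LPS-stimulated and unstimulated cells. Data come from at least three independent experiments, each run in duplicate.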

RAW264.7 [4] = assay: Antiinflammatory activity in mouse RAW264.7 cells assessed as inhibition of LPS-induced NO production treated 2 hrs before LPS challenge measured after 24 hrs; format: functional, cell-based
In short: (§4)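 Cells were pretreated with compound for 2 h before LPS (1 μg/mL), then incubated 24 h. NO production was determined by nitrite/nitrate assay and expressed as a percentage of LPS-stimulated cells (means, SEM). IC50 is the concentration giving 50% inhibition of NO production. Data come from at least three independent experiments, each run in duplicate.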

RAW264.7 [5] = assay: Antiinflammatory activity in mouse RAW264.7 cells assessed as inhibition of LPS-induced NO production at 20 uM treated 2 hrs before LPS challenge measured after 24 hrs; format: functional, cell-based; in short: as §4
RAW264.7 [6] = assay: Antiinflammatory activity in mouse RAW264.7 cells assessed as inhibition of LPS-induced iNOS expression at 20 uM after 24 hrs by Western blot analysis; format: functional, cell-based; in short: as §1
RAW264.7 [7] = assay: Antiinflammatory activity in mouse RAW264.7 cells assessed as inhibition of LPS-induced IL-1beta release incubated for 2 hrs prior to LPS challenge measured after 24 hrs by ELISA; format: functional, cell-based; in short: as §3
RAW264.7 [8] = assay: Cytotoxicity against mouse RAW264.7 cells up to 20 uM; format: cell-based
[9] = molecular target: MAP kinase p38 (Mus musculus) (UniProt P47811+O08911+Q9WUI1+Q9Z1B7); assay: Inhibition of LPS-induced p38 MAPK phosphorylation in mouse RAW264.7 cells after 45 mins by Western blot analysis; format: cell-based; in short: as §2
RAW264.7 [10] = assay: Antiinflammatory activity in mouse RAW264.7 cells assessed as inhibition of LPS-induced iNOS expression at 10 uM after 24 hrs by Western blot analysis; format: functional, cell-based; in short: as §1
RAW264.7 [11] = assay: Antiinflammatory activity in mouse RAW264.7 cells assessed as inhibition of LPS-induced NO production at 10 uM treated 2 hrs before LPS challenge measured after 24 hrs; format: functional; in short: as §4
RAW264.7 [12] = assay: Antiinflammatory activity in mouse RAW264.7 cells assessed as inhibition of IL-1beta release at 10 uM after 24 hrs by ELISA; format: functional, cell-based; in short: as §3
[13] = Mus musculus, RAW264.7, read-out: IC50

| Structure (SMILES) | NO production % at 10 µM (RAW264.7 [2]) | IC50 (RAW264.7 [4]; [13]) | other results |
| --- | --- | --- | --- |
| COc1cc(OC)cc([C@@H]2C(O)c3cc(OC)cc(OC)c3[C@H]2c2ccccc2)c1 (stereo not given in full) | 49.5% | 3.38 µM | inhibition (RAW264.7 [1]): Dose-dependent effect; inhibition (JNK1/JNK2 (Mus musculus)): Dose-dependent effect; inhibition (RAW264.7 [3]): Active; inhibition (RAW264.7 [4]): Dose-dependent effect; inhibition (RAW264.7 [5]): Active; inhibition (RAW264.7 [6]): Active; inhibition (RAW264.7 [7]): Dose-dependent effect; Activity (RAW264.7 [8]): Non-toxic; inhibition [9]: Dose-dependent effect |
| COc1ccc([C@@H]2c3c(OC)cc(OC)cc3C(SCc3ccc(Cl)cc3)[C@H]2c2cc(OC)cc(OC)c2)cc1 (stereo not given in full) | 79.8% | > 200 µM | – |
| COc1ccc([C@@H]2c3c(OC)cc(OC)cc3/C(=C/c3ccc(C)cc3)[C@H]2c2cc(OC)cc(OC)c2)cc1 | 99.2% | > 200 µM | – |
| COc1ccc(CSC2c3cc(OC)cc(OC)c3[C@@H](c3ccccc3)[C@@H]2c2cc(OC)cc(OC)c2)cc1 (stereo not given in full) | 72.4% | > 200 µM | – |
| COc1ccc([C@@H]2c3c(OC)cc(OC)cc3C(C(O)c3ccc(C)cc3)[C@H]2c2cc(OC)cc(OC)c2)cc1 (stereo not given in full) | 63.5% | 26.5 µM | – |
| O=C1c2cc(O)cc(O)c2[C@@H](c2ccc(O)cc2)[C@@H]1c1cc(O)cc(O)c1 [ISOPAUCIFLORAL F] | 97.1% | > 200 µM | – |
| COc1ccc([C@@H]2c3c(OC)cc(OC)cc3C(=O)[C@H]2c2cc(OC)cc(OC)c2)cc1 | 60.9% | > 200 µM | – |
| COc1cc(OC)cc([C@@H]2C(=O)c3cc(OC)cc(OC)c3[C@H]2c2ccc(F)cc2)c1 | 57.4% | 44.8 µM | – |
| COc1cc(OC)cc([C@@H]2C(O)c3cc(OC)cc(OC)c3[C@H]2c2ccc(F)cc2)c1 (stereo not given in full) | 54% | – | IC50 (RAW264.7 [4]; raw264.7): Not Active |
| COc1ccc([C@@H]2c3c(OC)cc(OC)cc3/C(=C/c3ccccc3)[C@H]2c2cc(OC)cc(OC)c2)cc1 | 88.2% | > 200 µM | – |
| COc1ccc(/C=C2/c3cc(OC)cc(OC)c3[C@@H](c3ccc(OC)cc3)[C@@H]2c2cc(OC)cc(OC)c2)cc1 | 56.1% | 6.26 µM | – |
| COc1ccc(C(O)C2c3cc(OC)cc(OC)c3[C@@H](c3ccc(OC)cc3)[C@@H]2c2cc(OC)cc(OC)c2)cc1 (stereo not given in full) | 77% | > 200 µM | – |
| COc1cc(OC)cc([C@@H]2C(C(O)c3ccccc3)c3cc(OC)cc(OC)c3[C@H]2c2ccccc2)c1 (stereo not given in full) | 59.5% | 21.6 µM | – |
| COc1cccc(-c2cc(=O)c3ccccc3o2)c1N | – | – | inhibition (RAW264.7 [10]): inactive; inhibition (RAW264.7 [11]): inactive; inhibition (RAW264.7 [12]): inactive |
| COc1ccc(/C=C2/c3cc(OC)cc(OC)c3[C@@H](c3ccccc3)[C@@H]2c2cc(OC)cc(OC)c2)cc1 | 84.3% | > 200 µM | – |
| COc1ccc([C@@H]2c3c(OC)cc(OC)cc3C(O)[C@H]2c2cc(OC)cc(OC)c2)cc1 (stereo not given in full) | 58.3% | 7.87 µM | – |
| COc1ccc(CSC2c3cc(OC)cc(OC)c3[C@@H](c3ccc(OC)cc3)[C@@H]2c2cc(OC)cc(OC)c2)cc1 (stereo not given in full) | 70.5% | 12.5 µM | – |

| Structure (SMILES) | NO production % at 10 µM (RAW264.7 [2]) | IC50 (RAW264.7 [4]; [13]) | other results |
| --- | --- | --- | --- |
| COc1ccc([C@@H]2c3c(OC)cc(OC)cc3[C@H]3[C@H](c4ccc(OC)cc4)c4c(OC)cc(OC)cc4[C@@H]23)cc1 | 80.2% | > 200 µM | – |
| C[S+]([O-])c1ccc(-c2nc(-c3ccc(F)cc3)c(-c3ccncc3)[nH]2)cc1 (stereo not given) | – | – | inhibition (RAW264.7 [10]): Active; inhibition (RAW264.7 [11]): Active; inhibition (RAW264.7 [12]): Active |
| COc1cc(OC)cc([C@@H]2/C(=C\c3ccccc3)c3cc(OC)cc(OC)c3[C@H]2c2ccccc2)c1 | 108% | > 200 µM | – |
| Oc1ccc([C@@H]2c3c(O)cc(O)cc3[C@H]3[C@H](c4ccc(O)cc4)c4c(O)cc(O)cc4[C@@H]23)cc1 (relative stereo) [PALLIDOL] | 89.3% | > 200 µM | – |
| COc1ccc([C@@H]2c3c(OC)cc(OC)cc3/C(=C/c3ccc(F)cc3)[C@H]2c2cc(OC)cc(OC)c2)cc1 | 95.9% | > 200 µM | – |
| COc1ccc([C@@H]2c3c(OC)cc(OC)cc3C(C(O)c3ccc(Cl)cc3)[C@H]2c2cc(OC)cc(OC)c2)cc1 (stereo not given in full) | 77.5% | > 200 µM | – |
| COc1ccc([C@@H]2c3c(OC)cc(OC)cc3C(SCc3ccc(F)cc3)[C@H]2c2cc(OC)cc(OC)c2)cc1 (stereo not given in full) | 92.5% | > 200 µM | – |
| COc1ccc([C@@H]2c3c(OC)cc(OC)cc3C(SCc3ccc(C)cc3)[C@H]2c2cc(OC)cc(OC)c2)cc1 (stereo not given in full) | 86.3% | > 200 µM | – |
| COc1cc(OC)cc([C@@H]2C(SCc3ccccc3)c3cc(OC)cc(OC)c3[C@H]2c2ccccc2)c1 (stereo not given in full) | 75.9% | > 200 µM | – |
| COc1ccc(C(O)C2c3cc(OC)cc(OC)c3[C@@H](c3ccccc3)[C@@H]2c2cc(OC)cc(OC)c2)cc1 (stereo not given in full) | 67.8% | 16.5 µM | – |
| Oc1ccc(/C=C2/c3cc(O)cc(O)c3[C@@H](c3ccc(O)cc3)[C@@H]2c2cc(O)cc(O)c2)cc1 | 70% | – | IC50 (RAW264.7 [4]; raw264.7): Not Active |
| COc1ccc([C@@H]2c3c(OC)cc(OC)cc3C(SCc3ccccc3)[C@H]2c2cc(OC)cc(OC)c2)cc1 (stereo not given in full) | 78.1% | > 200 µM | – |
| Oc1c2ccccc2c2c3c(cccc13)N=N2 | – | – | inhibition (RAW264.7 [10]): Active; inhibition (RAW264.7 [11]): Active; inhibition (RAW264.7 [12]): Active |
| COc1ccc([C@@H]2c3c(OC)cc(OC)cc3C(C(O)c3ccccc3)[C@H]2c2cc(OC)cc(OC)c2)cc1 (stereo not given in full) | 75.4% | > 200 µM | – |
| COc1ccc([C@@H]2c3c(OC)cc(OC)cc3C(C(O)c3ccc(F)cc3)[C@H]2c2cc(OC)cc(OC)c2)cc1 (stereo not given in full) | 81.4% | > 200 µM | – |
| COc1ccc([C@@H]2c3c(OC)cc(OC)cc3/C(=C/c3ccc(Cl)cc3)[C@H]2c2cc(OC)cc(OC)c2)cc1 | 90.7% | > 200 µM | – |
| COc1cc(OC)cc([C@@H]2C(=O)c3cc(OC)cc(OC)c3[C@H]2c2ccccc2)c1 | 66% | 27.1 µM | – |
